Results published in ChEMBL document CHEMBL1142136, “Contribution of target gene mutations and efflux to decreased susceptibility of Salmonella enterica serovar typhimurium to fluoroquinolones and other antimicrobials” (2007).
Values after ≈ are worked out from the molar mass of the structure shown.

Tests used:
Assay type in all cases: functional, Salmonella enterica subsp. enterica serovar Typhimurium
[1] = tested on: Salmonella typhimurium; assay: Antimicrobial activity against Salmonella enterica serovar Typhimurium S21
Summary of the method: (§1)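 MICs measured by broth microdilution on the Sensititre automated system and interpreted by CLSI broth microdilution standards. Ciprofloxacin was also tested by agar dilution, widening the range to 0.0075–128 μg/ml. Quality control strains were E. coli ATCC 25922 and 35218, E. faecalis ATCC 29212, S. aureus ATCC 29213 and P. aeruginosa ATCC 27853.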

[2] = tested on: Salmonella typhimurium; assay: Antimicrobial activity against Salmonella enterica serovar Typhimurium S21 gyrA+; summary of the method: as §1
[3] = tested on: Salmonella typhimurium; assay: Antimicrobial activity against Salmonella enterica serovar Typhimurium S21 acrAB::Kan
Summary of the method: (§2)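 MICs by automated broth microdilution panels, interpreted to CLSI broth microdilution standards. Ciprofloxacin additionally tested by agar dilution across 0.0075 to 128 μg/ml. Quality control strains: E. coli ATCC 25922 and 35218, Enterococcus faecalis ATCC 29212, S. aureus ATCC 29213, P. aeruginosa ATCC 27853. Test strains are kanamycin-marked deletion mutants of ground-beef isolate S21.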

[4] = tested on: Salmonella typhimurium; assay: Antimicrobial activity against Salmonella enterica serovar Typhimurium S21 tolC::Kan; summary of the method: as §2
[5] = tested on: Salmonella typhimurium; assay: Antimicrobial activity against Salmonella enterica serovar Typhimurium S21-1 GyrA S83F mutant; summary of the method: as §1
[6] = tested on: Salmonella typhimurium; assay: Antimicrobial activity against Salmonella enterica serovar Typhimurium S21-1 gyrA+; summary of the method: as §1
[7] = tested on: Salmonella typhimurium; assay: Antimicrobial activity against Salmonella enterica serovar Typhimurium GyrA S21-1 acrAB::Kan with GyrA S83F mutation; summary of the method: as §1
[8] = tested on: Salmonella typhimurium; assay: Antimicrobial activity against Salmonella enterica serovar Typhimurium S21-1 tolC::Kan with GyrA S83F mutation; summary of the method: as §1
[9] = tested on: Salmonella typhimurium; assay: Antimicrobial activity against Salmonella enterica serovar Typhimurium S21-2 with GyrA S83F, ParC S80I mutation; summary of the method: as §1
[10] = tested on: Salmonella typhimurium; assay: Antimicrobial activity against Salmonella enterica serovar Typhimurium S21-2 gyrA+ with ParC S80I mutation; summary of the method: as §1
[11] = tested on: Salmonella typhimurium; assay: Antimicrobial activity against Salmonella enterica serovar Typhimurium S21-2 acrAB::Kan with GyrA S83F, ParC S80I mutation; summary of the method: as §1
[12] = tested on: Salmonella typhimurium; assay: Antimicrobial activity against Salmonella enterica serovar Typhimurium S21-2 tolC::Kan with GyrA S83F, ParC S80I mutation; summary of the method: as §1
[13] = tested on: Salmonella typhimurium; assay: Antimicrobial activity against Salmonella enterica serovar Typhimurium S21-3 with GyrA S83F, ParC S80I mutation; summary of the method: as §1
[14] = tested on: Salmonella typhimurium; assay: Antimicrobial activity against Salmonella enterica serovar Typhimurium S21-3 gyrA+ with ParC S80I mutation; summary of the method: as §1
[15] = tested on: Salmonella typhimurium; assay: Antimicrobial activity against Salmonella enterica serovar Typhimurium S21-3 acrAB::Kan with GyrA S83F, ParC S80I mutation; summary of the method: as §1
[16] = tested on: Salmonella typhimurium; assay: Antimicrobial activity against Salmonella enterica serovar Typhimurium CHS14 gyrA+ with GyrA D87G mutation; summary of the method: as §1
[17] = tested on: Salmonella typhimurium; assay: Antimicrobial activity against Salmonella enterica serovar Typhimurium CHS14 acrAB::Kan with GyrA D87G mutation; summary of the method: as §1
[18] = tested on: Salmonella typhimurium; assay: Antimicrobial activity against Salmonella enterica serovar Typhimurium CHS14 tolC::Kan with GyrA D87G mutant; summary of the method: as §1
[19] = tested on: Salmonella typhimurium; assay: Antimicrobial activity against Salmonella enterica serovar Typhimurium CHS18 with GyrA S38F mutation; summary of the method: as §1
[20] = tested on: Salmonella typhimurium; assay: Antimicrobial activity against Salmonella enterica serovar Typhimurium CHS18 gyrA+ with GyrA S38F mutation; summary of the method: as §1
[21] = tested on: Salmonella typhimurium; assay: Antimicrobial activity against Salmonella enterica serovar Typhimurium CHS18 acrAB::Kan with GyrA S38F mutation; summary of the method: as §1
[22] = tested on: Salmonella typhimurium; assay: Antimicrobial activity against Salmonella enterica serovar Typhimurium CHS18 tolC::Kan with GyrA S38F mutation; summary of the method: as §1
[23] = tested on: Salmonella typhimurium; assay: Antimicrobial activity against Salmonella enterica serovar Typhimurium S21-4 acrAB::Kan with GyrA S83F, ParC S80I mutation; summary of the method: as §1
[24] = tested on: Salmonella typhimurium; assay: Antimicrobial activity against Salmonella enterica serovar Typhimurium S21-3 tolC::Kan with GyrA S83F, ParC S80I mutation; summary of the method: as §1
[25] = tested on: Salmonella typhimurium; assay: Antimicrobial activity against Salmonella enterica serovar Typhimurium S21-4 with GyrA S83F, ParC S80I mutation; summary of the method: as §1
[26] = tested on: Salmonella typhimurium; assay: Antimicrobial activity against Salmonella enterica serovar Typhimurium S21-4 gyrA+ with ParC S80I mutation; summary of the method: as §1
[27] = tested on: Salmonella typhimurium; assay: Antimicrobial activity against Salmonella enterica serovar Typhimurium S21-4 tolC::Kan with GyrA S83F, ParC S80I mutation; summary of the method: as §1
[28] = tested on: Salmonella typhimurium; assay: Antimicrobial activity against Salmonella enterica serovar Typhimurium CS1 with GyrA S83F, D87N, ParC S80I mutation; summary of the method: as §1
[29] = tested on: Salmonella typhimurium; assay: Antimicrobial activity against Salmonella enterica serovar Typhimurium CS1 gyrA+ with GyrA S83F, D87N, ParC S80I mutation; summary of the method: as §1
[30] = tested on: Salmonella typhimurium; assay: Antimicrobial activity against Salmonella enterica serovar Typhimurium CS1 acrAB::Kan with GyrA S83F, D87N, ParC S80I mutation; summary of the method: as §1
[31] = tested on: Salmonella typhimurium; assay: Antimicrobial activity against Salmonella enterica serovar Typhimurium CS1 tolC::Kan with GyrA S83F, D87N, ParC S80I mutation; summary of the method: as §1
[32] = tested on: Salmonella typhimurium; assay: Antimicrobial activity against Salmonella enterica serovar Typhimurium CS3 with GyrA S83F, D87N, ParC S80I mutation; summary of the method: as §1
[33] = tested on: Salmonella typhimurium; assay: Antimicrobial activity against Salmonella enterica serovar Typhimurium CS3 gyrA+ with GyrA S83F, D87N, ParC S80I mutation; summary of the method: as §1
[34] = tested on: Salmonella typhimurium; assay: Antimicrobial activity against Salmonella enterica serovar Typhimurium CS3 acrAB::Kan with GyrA S83F, D87N, ParC S80I mutation; summary of the method: as §1
[35] = tested on: Salmonella typhimurium; assay: Antimicrobial activity against Salmonella enterica serovar Typhimurium CS3 tolC::Kan with GyrA S83F, D87N, parC S80I mutation; summary of the method: as §1
[36] = tested on: Salmonella typhimurium; assay: Antimicrobial activity against Salmonella enterica serovar Typhimurium CS9 with GyrA S83F, D87N, ParC S80I mutation; summary of the method: as §1
[37] = tested on: Salmonella typhimurium; assay: Antimicrobial activity against Salmonella enterica serovar Typhimurium CS9 gyrA+ with GyrA S83F, D87N, ParC S80I mutation; summary of the method: as §1
[38] = tested on: Salmonella typhimurium; assay: Antimicrobial activity against Salmonella enterica serovar Typhimurium CS9 acrAB::Kan with GyrA S83F, D87N, ParC S80I mutation; summary of the method: as §1
[39] = tested on: Salmonella typhimurium; assay: Antimicrobial activity against Salmonella enterica serovar Typhimurium CS9 tolC::Kan with GyrA S83F, D87N, ParC S80I mutation; summary of the method: as §1
[40] = tested on: Salmonella typhimurium; assay: Antimicrobial activity against Salmonella enterica serovar Typhimurium CHS14 with GyrA D87G mutation; summary of the method: as §1
[41] = tested on: Salmonella typhimurium; assay: Antimicrobial activity against Salmonella enterica serovar Typhimurium CHS38 with GyrA D87G mutation; summary of the method: as §1
[42] = tested on: Salmonella typhimurium; assay: Antimicrobial activity against Salmonella enterica serovar Typhimurium CHS38 gyrA+ with GyrA D87G mutation; summary of the method: as §1
[43] = tested on: Salmonella typhimurium; assay: Antimicrobial activity against Salmonella enterica serovar Typhimurium CHS38 acrAB::Kan with GyrA D87G mutation; summary of the method: as §1
[44] = tested on: Salmonella typhimurium; assay: Antimicrobial activity against Salmonella enterica serovar Typhimurium CHS38 tolC::Kan with GyrA D87G mutation; summary of the method: as §1

Question: Which MIC [1] does the source give for `CCn1cc(C(=O)O)c(=O)c2cc(F)c(N3CCNCC3)nc21` [ENOXACIN] here?
Answer: The MIC was 0.06 µg/mL (≈ 0.187 µM).

Question: What about the MIC [2] of the same molecule?
Answer: The MIC was 0.06 µg/mL (≈ 0.187 µM).

Question: And the MIC [3]?
Answer: Its MIC is < 0.015 µg/mL.

Question: And the MIC [4]?
Answer: Its MIC is < 0.015 µg/mL.

Question: What about the MIC [5] of the same molecule?
Answer: The MIC was 0.5 µg/mL (≈ 1.56 µM).

Question: And the MIC [6]?
Answer: Its MIC is 0.06 µg/mL (≈ 0.187 µM).

Question: What about the MIC [7] of the same molecule?
Answer: The MIC was 0.06 µg/mL (≈ 0.187 µM).

Question: What about the MIC [8] of the same molecule?
Answer: Its MIC is 0.06 µg/mL (≈ 0.187 µM).

Question: And the MIC [9]?
Answer: Its MIC is 8 µg/mL (≈ 25 µM).

Question: And the MIC [10]?
Answer: The MIC was 1 µg/mL (≈ 3.12 µM).

Question: What about the MIC [11] of the same molecule?
Answer: The MIC was 0.12 µg/mL (≈ 0.375 µM).

Question: And the MIC [12]?
Answer: Its MIC is 0.12 µg/mL (≈ 0.375 µM).

Question: What about the MIC [13] of the same molecule?
Answer: Its MIC is > 16 µg/mL.

Question: What about the MIC [14] of the same molecule?
Answer: The MIC was 2 µg/mL (≈ 6.24 µM).

Question: And the MIC [15]?
Answer: The MIC was 0.25 µg/mL (≈ 0.78 µM).

Question: And the MIC [16]?
Answer: The MIC was 0.06 µg/mL (≈ 0.187 µM).

Question: And the MIC [17]?
Answer: The MIC was 0.03 µg/mL (≈ 0.0937 µM).

Question: And the MIC [18]?
Answer: Its MIC is < 0.015 µg/mL.

Question: And the MIC [19]?
Answer: The MIC was 0.5 µg/mL (≈ 1.56 µM).

Question: And the MIC [20]?
Answer: The MIC was 0.12 µg/mL (≈ 0.375 µM).

Question: What about the MIC [21] of the same molecule?
Answer: The MIC was 0.25 µg/mL (≈ 0.78 µM).

Question: What about the MIC [22] of the same molecule?
Answer: The MIC was 0.03 µg/mL (≈ 0.0937 µM).

Question: And the MIC [23]?
Answer: The MIC was 0.12 µg/mL (≈ 0.375 µM).

Question: What about the MIC [24] of the same molecule?
Answer: Its MIC is 0.12 µg/mL (≈ 0.375 µM).

Question: And the MIC [25]?
Answer: The MIC was > 16 µg/mL.

Question: What about the MIC [26] of the same molecule?
Answer: The MIC was 4 µg/mL (≈ 12.5 µM).

Question: What about the MIC [27] of the same molecule?
Answer: Its MIC is 0.12 µg/mL (≈ 0.375 µM).

Question: What about the MIC [28] of the same molecule?
Answer: The MIC was 16 µg/mL (≈ 49.9 µM).

Question: And the MIC [29]?
Answer: The MIC was 0.06 µg/mL (≈ 0.187 µM).

Question: And the MIC [30]?
Answer: Its MIC is 4 µg/mL (≈ 12.5 µM).

Question: What about the MIC [31] of the same molecule?
Answer: The MIC was 4 µg/mL (≈ 12.5 µM).

Question: And the MIC [32]?
Answer: Its MIC is 16 µg/mL (≈ 49.9 µM).

Question: And the MIC [33]?
Answer: Its MIC is 0.06 µg/mL (≈ 0.187 µM).

Question: What about the MIC [34] of the same molecule?
Answer: The MIC was 4 µg/mL (≈ 12.5 µM).

Question: What about the MIC [35] of the same molecule?
Answer: Its MIC is 4 µg/mL (≈ 12.5 µM).

Question: What about the MIC [36] of the same molecule?
Answer: The MIC was 16 µg/mL (≈ 49.9 µM).

Question: What about the MIC [37] of the same molecule?
Answer: Its MIC is 0.06 µg/mL (≈ 0.187 µM).

Question: What about the MIC [38] of the same molecule?
Answer: The MIC was 4 µg/mL (≈ 12.5 µM).

Question: What about the MIC [39] of the same molecule?
Answer: Its MIC is 4 µg/mL (≈ 12.5 µM).

Question: What about the MIC [40] of the same molecule?
Answer: Its MIC is 1 µg/mL (≈ 3.12 µM).

Question: What about the MIC [41] of the same molecule?
Answer: The MIC was 0.12 µg/mL (≈ 0.375 µM).

Question: And the MIC [42]?
Answer: The MIC was < 0.015 µg/mL.

Question: And the MIC [43]?
Answer: Its MIC is 0.03 µg/mL (≈ 0.0937 µM).

Question: And the MIC [44]?
Answer: The MIC was < 0.015 µg/mL.
